In ChEMBL document CHEMBL3352255, “Tailor-made fluorescent trilobolide to study its biological relevance” (J Med Chem, 2014):
Active and inactive are the calls of the source. The rule behind the calls is not given here.

Legend:
[1] = Cellular uptake in mitochondria of human PC3 cells at 1 uM after 10 to 40 mins by fluorescence microscopy; type: ADME; conditions: pc-3, 1 µM
How it was run: (§1)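 Live cells were treated with 1 μM Bodipy conjugates for at least 40 min and then co-stained with MitoTracker Red FM (100 nM, 10 min). Imaging by fluorescence microscopy assessed colocalisation with the green signal and the state of the mitochondrial network.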

PC-3 [2] = experiment: Induction of mitochondria fragmentation in human PC3 cells at 1 uM after 10 to 40 mins by fluorescence microscopy; type: functional, cell-based; how it was run: as §1
LNCaP [3] = experiment: Cytotoxicity against human LNCAP cells after 24 hrs by WST-1 assay; type: functional, cell-based
How it was run: (§2)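 Dark cytotoxicity (no light exposure) by WST-1 tetrazolium-to-formazan conversion reflecting metabolic activity; compounds tested at concentrations up to 50 μM for 24, 48 or 72 h; IC50 taken as concentration giving 50% inhibition of cell viability.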

LNCaP [4] = experiment: Cytotoxicity against human LNCAP cells after 48 hrs by WST-1 assay; type: functional, cell-based; how it was run: as §2
LNCaP [5] = experiment: Cytotoxicity against human LNCAP cells after 72 hrs by WST-1 assay; type: functional, cell-based; how it was run: as §2
[6] = Cytotoxicity against human PC3 cells after 24 hrs by WST-1 assay; type: functional, cell-based; conditions: PC-3, 24 h; how it was run: as §2
[7] = Cytotoxicity against human PC3 cells after 48 hrs by WST-1 assay; type: functional, cell-based; conditions: PC-3, 48 h; how it was run: as §2
[8] = Cytotoxicity against human PC3 cells after 72 hrs by WST-1 assay; type: functional, cell-based; conditions: PC-3, 72 h; how it was run: as §2
C2C12 [9] = experiment: Cytotoxicity against mouse C2C12 cells after 24 hrs by WST-1 assay; type: functional, cell-based; conditions: C2C12, 24 h; how it was run: as §2
C2C12 [10] = experiment: Cytotoxicity against mouse C2C12 cells after 48 hrs by WST-1 assay; type: functional, cell-based; conditions: C2C12, 48 h; how it was run: as §2
C2C12 [11] = experiment: Cytotoxicity against mouse C2C12 cells after 72 hrs by WST-1 assay; type: functional, cell-based; conditions: C2C12, 72 h; how it was run: as §2
U2OS [12] = experiment: Cytotoxicity against human U2OS cells after 48 hrs by WST-1 assay; type: functional, cell-based; how it was run: as §2
U2OS [13] = experiment: Cytotoxicity against human U2OS cells after 72 hrs by WST-1 assay; type: functional, cell-based; how it was run: as §2
MCF7 [14] = experiment: Cytotoxicity against human MCF7 cells after 24 hrs by WST-1 assay; type: functional, cell-based; conditions: MCF7, 24 h; how it was run: as §2
MCF7 [15] = experiment: Cytotoxicity against human MCF7 cells after 48 hrs by WST-1 assay; type: functional, cell-based; conditions: MCF7, 48 h; how it was run: as §2
MCF7 [16] = experiment: Cytotoxicity against human MCF7 cells after 72 hrs by WST-1 assay; type: functional, cell-based; conditions: MCF7, 72 h; how it was run: as §2
[17] = Cytotoxicity against human MIAPaCa2 cells after 24 hrs by WST-1 assay; type: functional, cell-based; conditions: MIA PaCa-2, 24 h; how it was run: as §2
[18] = Cytotoxicity against human MIAPaCa2 cells after 48 hrs by WST-1 assay; type: functional, cell-based; conditions: MIA PaCa-2, 48 h; how it was run: as §2
HT-29 [19] = experiment: Cytotoxicity against human HT-29 cells after 24 hrs by WST-1 assay; type: functional, cell-based; conditions: HT-29, 24 h; how it was run: as §2
HT-29 [20] = experiment: Cytotoxicity against human HT-29 cells after 48 hrs by WST-1 assay; type: functional, cell-based; conditions: HT-29, 48 h; how it was run: as §2
[21] = Cytotoxicity against rat peritoneal cells assessed as reduction in cell viability at 40 uM after 24 hrs by WST-1 assay; type: cell-based
PC-3 [22] = experiment: Induction of LPS-induced NO production in human PC3 cells at 40 uM after 24 hrs using DAR-2 probe by fluorescence assay; type: functional, cell-based
How it was run: (§3)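 NO in living cells (PC-3, LNCaP, MCF-7, U-2 OS) was imaged by fluorescence microscopy with the NO-specific red-emitting probe DAR-2 after compound stimulation.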

LNCaP [23] = experiment: Induction of LPS-induced NO production in human LNCAP cells at 40 uM after 24 hrs using DAR-2 probe by fluorescence assay; type: functional, cell-based; how it was run: as §3
U2OS [24] = experiment: Induction of LPS-induced NO production in human U2OS cells at 40 uM after 24 hrs using DAR-2 probe by fluorescence assay; type: functional, cell-based; how it was run: as §3
Rattus norvegicus = species: Rattus norvegicus; experiment: Induction of LPS-induced NO production in rat peritoneal cells at 1 to 10 uM after 24 hrs using DAR-2 probe by fluorescence assay; type: functional, cell-based
How it was run: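 Rat peritoneal cells were treated with conjugates at 0.01–100.0 μM for 24 h. NO production was compared with untreated cells. LPS (100 pg·mL−1) and trilobolide (0.1 μM) were included as references. Data are mean ± SEM of three independent experiments, n = 6.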

[25] = Cellular uptake in human PC3 cells at 1 uM after 20 mins by fluorescence microscopy; type: ADME, cell-based; conditions: pc-3, 20 min
How it was run: (§4)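 Uptake into living cells was followed by fluorescence microscopy at 10, 20 and 40 min and at 1, 3, 5 and 24 h. Green-emitting Bodipy conjugates were given at 1 μM. A Bodipy dye-only stain served as control for dye-driven localisation.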

MCF7 [26] = experiment: Cellular uptake in human MCF7 cells at 1 uM after 20 mins by fluorescence microscopy; type: ADME, cell-based; conditions: mcf7, 20 min; how it was run: as §4
HeLa = experiment: Cellular uptake in human HeLa cells at 1 uM after 20 mins by fluorescence microscopy; type: ADME, cell-based; how it was run: as §4
[27] = Cellular uptake in human MIAPaCa2 cells at 1 uM after 20 mins by fluorescence microscopy; type: ADME, cell-based; conditions: mia paca-2, 20 min; how it was run: as §4
A549 = experiment: Cellular uptake in human A549 cells at 1 uM after 20 mins by fluorescence microscopy; type: ADME, cell-based; conditions: a549, 20 min; how it was run: as §4
[28] = Cellular uptake in HEK293T cells at 1 uM after 20 mins by fluorescence microscopy; type: ADME, cell-based; conditions: human, hek-293t; how it was run: as §4
[29] = Cellular uptake in human PC3 cells at 1 uM after 40 mins to 24 hrs by fluorescence microscopy; type: ADME, cell-based; conditions: pc-3, 1 µM; how it was run: as §4
LNCaP [30] = experiment: Cellular uptake in human LNCAP cells at 1 uM after 40 mins to 24 hrs by fluorescence microscopy; type: ADME, cell-based; how it was run: as §4
[31] = Cellular uptake in human MIAPaCa2 cells at 1 uM after 40 mins to 24 hrs by fluorescence microscopy; type: ADME, cell-based; conditions: mia paca-2, 1 µM; how it was run: as §4
U2OS [32] = experiment: Cellular uptake in human U2OS cells at 1 uM after 45 to 60 mins by fluorescence microscopy; type: ADME, cell-based; how it was run: as §4
U2OS [33] = experiment: Cellular uptake in human U2OS cells at 2 uM after 0.5 to 24 hrs by fluorescence microscopy; type: ADME, cell-based
How it was run: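 U-2 OS live cells were imaged by fluorescence microscopy across a range of conjugate concentrations and time points from 0.5 to 24 h. The intracellular signal plateau was then assessed.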

[34] = Cellular uptake in Endoplasmic reticulum of human PC3 cells at 1 uM after 1 hr by fluorescence microscopy; type: ADME, cell-based; conditions: pc-3, 1 h
How it was run: (§5)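 Live-cell fluorescence microscopy of cells exposed to Bodipy-labelled conjugates at 1 μM for 1 h. ER was co-stained with ER-Tracker Blue-White DPX (100 nM, 20 min) to check colocalisation. A Bodipy dye-only stain served as control.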

[35] = Cellular uptake in Endoplasmic reticulum of human LNCAP cells at 1 uM after 1 hr by fluorescence microscopy; type: ADME, cell-based; how it was run: as §5
[36] = Cellular uptake in Endoplasmic reticulum of human HeLa cells at 1 uM after 1 hr by fluorescence microscopy; type: ADME, cell-based; how it was run: as §5
U2OS [37] = experiment: Induction of ER stress in Endoplasmic reticulum of human U2OS cells assessed as small vesicle formation from ER network at 1 uM after 3 to 5 hrs by fluorescence microscopy; type: functional, cell-based
How it was run: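 U-2 OS live cells were incubated with conjugates at 1 μM for 1, 3 and 5 h. Fluorescence microscopy was used to score small vesicles or pouches budding from the ER network.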

U2OS [38] = experiment: Induction of mitochondria fragmentation in human U2OS cells at 1 uM after 10 to 40 mins by fluorescence microscopy; type: functional, cell-based; how it was run: as §1

C/C=C(/C)C(=O)O[C@@H]1C[C@H]2C(=C1C)[C@@H]1OC(=O)[C@@](C)(O)[C@@]1(O)[C@@H](OC(=O)CCOCCOCCOCCOCCn1cc(COc3ccc(C4=C5C=CC=[N+]5[B-](F)(F)n5cccc54)cc3)nn1)C[C@]2(C)OC(C)=O
Drug uptake [1]: Not Active | Activity (PC-3 [2]): Active | IC50 (LNCaP [3]): 7.4 µM | IC50 (LNCaP [4]): 0.4 µM | IC50 (LNCaP [5]): 20.5 µM | IC50 [6]: 2.5 µM | IC50 [7]: 3.1 µM | IC50 [8]: 4.1 µM | IC50 (C2C12 [9]): 8 µM | IC50 (C2C12 [10]): 6.5 µM | IC50 (C2C12 [11]): 14.3 µM | IC50 (U2OS [12]): 5.4 µM | IC50 (U2OS [13]): 9.1 µM | IC50 (MCF7 [14]): 7.4 µM | IC50 (MCF7 [15]): 6.3 µM | IC50 (MCF7 [16]): 6 µM | IC50 [17]: > 50 µM | IC50 [18]: 9.9 µM | IC50 (HT-29 [19]): > 50 µM | IC50 (HT-29 [20]): 14.2 µM | Activity [21]: Non-toxic | Activity (PC-3 [22]): Active | Activity (LNCaP [23]): Active | Activity (U2OS [24]): Active | Activity (Rattus norvegicus): Active | Drug uptake [25]: Active | Drug uptake (MCF7 [26]): Active | Drug uptake (HeLa): Active | Drug uptake [27]: Active | Drug uptake (A549): Active | Drug uptake [28]: Active | Drug uptake [29]: Active | Drug uptake (LNCaP [30]): Active | Drug uptake [31]: Active | Drug uptake (U2OS [32]): Not Active | Drug uptake (U2OS [33]): Active | Drug uptake [34]: Active | Drug uptake [35]: Active | Drug uptake [36]: Active | Activity (U2OS [37]): Active | Activity (U2OS [38]): Active

C/C=C(/C)C(=O)O[C@@H]1C[C@H]2C(=C1C)[C@@H]1OC(=O)[C@@](C)(O)[C@@]1(O)[C@@H](OC(=O)CCCCn1cc(COc3ccc(C4=C5C=CC=[N+]5[B-](F)(F)n5cccc54)cc3)nn1)C[C@]2(C)OC(C)=O
Drug uptake [1]: Not Active | Activity (PC-3 [2]): Active | IC50 (LNCaP [3]): 12.7 µM | IC50 (LNCaP [4]): 9.7 µM | IC50 (LNCaP [5]): > 50 µM | IC50 [6]: 4.2 µM | IC50 [7]: 4.6 µM | IC50 [8]: 3.8 µM | IC50 (C2C12 [9]): > 50 µM | IC50 (C2C12 [10]): 7.5 µM | IC50 (C2C12 [11]): 15.1 µM | IC50 (U2OS [12]): 13.2 µM | IC50 (U2OS [13]): 9.1 µM | IC50 (MCF7 [14]): > 50 µM | IC50 (MCF7 [15]): 12.8 µM | IC50 (MCF7 [16]): 10.8 µM | IC50 [17]: > 50 µM | IC50 [18]: 43.5 µM | IC50 (HT-29 [19]): > 50 µM | IC50 (HT-29 [20]): > 50 µM | Activity [21]: 20% | Activity (PC-3 [22]): Active | Activity (LNCaP [23]): Active | Activity (U2OS [24]): Active | Activity (Rattus norvegicus): Active | Drug uptake [25]: Active | Drug uptake (MCF7 [26]): Active | Drug uptake (HeLa): Active | Drug uptake [27]: Active | Drug uptake (A549): Active | Drug uptake [28]: Active | Drug uptake [29]: Active | Drug uptake (LNCaP [30]): Active | Drug uptake [31]: Active | Drug uptake (U2OS [32]): Not Active | Drug uptake (U2OS [33]): Active | Drug uptake [34]: Active | Drug uptake [35]: Active | Drug uptake [36]: Active | Activity (U2OS [37]): Active | Activity (U2OS [38]): Active
